Experimental data taken from PubChem BioAssay.
Activity calls are given as the source filed them.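 The calls were made as follows, unless noted: active = NADPH fluorescence slope more negative than the mean of all samples by about 3 SD, 99.7% confidence; inactive = the rest.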

What was measured:
[1] = inhibitors of TNFa-induced NFkB p65 translocation, primary screen, imaging, HUVEC, MLSMR starter and 10KST1 sets (AID 438;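 active = inhibition above 20% together with a positive visual image hit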;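 also: compound added about 3h40 before a 20 min TNFalpha stimulation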;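 as to inhibition: signal is the nuclear over cytoplasmic p65 intensity ratio per well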); conditions: HUVEC TNFa-induced p65 nuclear translocation; cell count: measured here: nuclei count (cytotoxicity indicator), at 2.08 µM; inhibition: at 2 µM, stronger effect = higher value, 0% TNFa-plus-vehicle, 100% no-TNFa wells
[2] = inhibitors of E-selectin induction by TNFa, primary screen, imaging, HUVEC, immunofluorescence, MLSMR starter and 10KST1 sets (AID 487;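 active = visually confirmed hit in the image check and inhibition above 20%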;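 as to inhibition: signal is fraction of cell area covered by stained E-selectin grains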;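 as to nuclei count: 100% = median nuclei count of all wells on the same plate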); conditions: HUVEC TNFalpha-induced E-selectin immunofluorescence imaging, at 2 µM; inhibition: stronger effect = higher value; nuclei count: measured here: cell number, toxicity
[3] = DUSP6 inhibitors restoring Erk phosphorylation by chemical complementation, primary imaging in DUSP6-transfected HeLa (AID 609;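 active = compounds giving at least 50% inhibition in the cell-based MKP-3 phosphatase rescue imaging test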;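 as to inhibition: phospho-Erk level distribution per well compared with pooled transfected vehicle control wells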); conditions: HeLa MKP-3 transfected, phospho-Erk imaging KS statistic, at 10 µM, cells stimulated with TPA for 15 min
[4] = molecular target: Dual specificity protein phosphatase 6 (Homo sapiens) (UniProt Q16828); experiment: as above; conditions: HeLa MKP-3 transfected, phospho-Erk imaging KS statistic; at 10 µM; stronger effect = higher value; cells stimulated with TPA for 15 min
Dual specificity protein phosphatase 6 (Homo sapiens), sequence (Q16828 whole entry, looked up): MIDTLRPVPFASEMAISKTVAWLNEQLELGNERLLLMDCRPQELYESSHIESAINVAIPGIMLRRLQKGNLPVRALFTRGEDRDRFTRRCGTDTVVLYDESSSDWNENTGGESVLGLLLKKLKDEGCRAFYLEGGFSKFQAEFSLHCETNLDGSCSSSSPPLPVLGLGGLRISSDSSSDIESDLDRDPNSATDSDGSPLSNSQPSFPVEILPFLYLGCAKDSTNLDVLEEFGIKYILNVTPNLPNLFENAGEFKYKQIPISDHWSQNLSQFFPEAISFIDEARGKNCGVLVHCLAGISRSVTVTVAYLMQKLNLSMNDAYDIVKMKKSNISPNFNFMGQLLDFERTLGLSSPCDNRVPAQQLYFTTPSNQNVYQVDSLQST

[5] = molecular target: Voltage-gated potassium channel subunit beta-2 (Rattus norvegicus) (UniProt P62483); experiment: KvBeta enzyme negative modulators, primary screen, biochemical, NADPH fluorescence (AID 622;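 active = fluorescence slope higher than the sample average by over 3 SD, cut at about -0.22 in these data, passing the limit was not always enough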;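 also: slope of raw intensity against log time taken from 70 to 1610 s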); conditions: recombinant KvBeta, 4-cyanobenzaldehyde reduction, at 10 µM, stronger effect = higher value
Voltage-gated potassium channel subunit beta-2 (Rattus norvegicus), sequence (P62483 whole entry, looked up): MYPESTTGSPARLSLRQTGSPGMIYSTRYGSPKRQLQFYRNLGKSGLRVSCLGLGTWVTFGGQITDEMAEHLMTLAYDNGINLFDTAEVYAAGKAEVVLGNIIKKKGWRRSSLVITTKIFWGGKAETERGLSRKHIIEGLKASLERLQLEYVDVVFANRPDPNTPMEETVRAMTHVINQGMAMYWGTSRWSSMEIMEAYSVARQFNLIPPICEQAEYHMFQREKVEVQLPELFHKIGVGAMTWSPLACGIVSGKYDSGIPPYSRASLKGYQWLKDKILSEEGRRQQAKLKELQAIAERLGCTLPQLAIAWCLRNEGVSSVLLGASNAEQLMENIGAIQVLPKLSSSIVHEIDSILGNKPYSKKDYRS

[6] = molecular target: Voltage-gated potassium channel subunit beta-2 (Rattus norvegicus) (UniProt P62483); experiment: KvBeta positive modulators, primary screen, biochemical, NADPH fluorescence (AID 623); conditions: Recombinant KvBeta, NADPH fluorescence decrease slope, 10 min; at 10 µM; stronger effect = lower value;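 also: fluorescence intensity change per second fitted from 20 to 320 s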
[7] = molecular target: Alpha-2C adrenergic receptor (Homo sapiens) (UniProt P18825); experiment: modulators of alpha2C/GIRK thallium flux, primary screen, cell-based, HEK293 alpha2C/GIRK1/2 (AID 624;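 active = fluorescence slope after compound addition differing from the mean of all screened samples at 99.7% confidence, in either direction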;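 also: slope of fluorescence ratio to pre-addition baseline per second over 15 to 24 s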); conditions: thallium flux BTC fluorescence, at 10 µM, actives lie on both sides
Alpha-2C adrenergic receptor (Homo sapiens), sequence (P18825 whole entry, looked up): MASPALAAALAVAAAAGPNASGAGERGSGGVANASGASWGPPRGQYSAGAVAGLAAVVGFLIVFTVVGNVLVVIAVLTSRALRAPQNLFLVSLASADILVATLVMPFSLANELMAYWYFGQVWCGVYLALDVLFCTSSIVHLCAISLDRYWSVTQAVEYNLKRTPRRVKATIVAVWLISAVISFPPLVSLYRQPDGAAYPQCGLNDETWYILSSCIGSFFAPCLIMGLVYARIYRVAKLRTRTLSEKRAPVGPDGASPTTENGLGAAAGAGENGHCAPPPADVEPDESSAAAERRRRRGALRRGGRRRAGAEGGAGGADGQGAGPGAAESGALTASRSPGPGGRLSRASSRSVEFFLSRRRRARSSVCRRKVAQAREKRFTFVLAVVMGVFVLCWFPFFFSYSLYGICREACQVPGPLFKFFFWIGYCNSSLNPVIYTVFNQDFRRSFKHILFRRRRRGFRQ

[8] = inhibitors of larval lipid processing in zebrafish, primary screen, whole organism, PED6 fluorescence, gall bladder and intestine (AID 686;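 active = a full or partial loss of lipid-probe fluorescence in the fish gall bladder, intestine or both, judged by eye; inactive = no fluorescence loss, or compound toxic to the fish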;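 also: larvae 5 to 7 days old with five fish per well; signal comes from phospholipase A2 cleavage of quenched PED6 carried via bile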); conditions: Zebrafish larvae PED6 lipid processing, fluorescence scoring; screened at 20 µM (by protocol)
Method in brief: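 Incubation: overnight exposure of larvae to compound plus PED6 / Test system: live zebrafish larvae aged 5-7 days, whole organism / Amount: 5 larvae per well / Read-out basis: visual per-well fluorescence inhibition score / Signal: visual fluorescence microscopy scoring of gall bladder, gut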

[9] = inhibitors of Chlamydomonas gravitaxis, primary screen, whole organism, Chlamydomonas reinhardtii, WT vs cilia-less mutant, absorbance, 96-well (AID 463189;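 active = inhibition at or above 50% relative to wild type and mutant plate controls; inactive = inhibition below 50%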;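 also: 0% = wild type cc124 cells in DMSO and 100% = ciliumless bld1 mutant cells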); conditions: OD600 absorbance, 2 days, at 10 µM, stronger effect = higher value
[10] = measured here: cell density z-score
[11] = measured here: nuclear c-Myc green intensity z-score
[12] = measured here: nuclear pErk red intensity z-score, stronger effect = higher value

Row | SMILES | cell count [1] | inhibition [1] | inhibition [2] | nuclei count [2] | z-score [3, 10] | z-score [3, 11] | z-score [3, 12] | inhibition [4] | fluorescence slope [5] | NADPH fluorescence slope [6] | slope [7] | outcome [8] | inhibition [9]
1 | CCCOc1ccc(/C(O)=C2/C(=O)C(=O)N(CCN(C)C)C2c2ccc(OC)c(OC)c2)cc1 (centres undefined) | 461 | -7.3% (inactive) | -136% (inactive) | 167% | -0.67 | 0.995 | 0.868 | 6.04% (inactive) | -0.411 (inactive) | -6.1e-05 (inactive) | 0.00495 (inactive) | inactive | 8% (inactive)
2 | CCCSc1nnc2n(-c3ccccc3OC)c(=O)c3c4c(sc3n12)CCC4 | 523 | -14.8% (inactive) | -63.5% (inactive) | 171% | 1.08 | -1.06 | -0.347 | 7.73% (inactive) | -0.358 (inactive) | -3.5e-05 (inactive) | 0.00552 (inactive) | inactive | 11.2% (inactive)
3 | O=S(=O)(c1ccccc1)N1CCC(N2CCN(c3ccccc3)CC2)CC1 | 454 | -26.3% (inactive) | -98.2% (inactive) | 140% | -1.37 | -0.201 | -1.07 | -3.95% (inactive) | -0.326 (inactive) | 1.7e-05 (inactive) | 0.006 (inactive) | inactive | 1.95% (inactive)
4 | Cc1nc(Nc2ncc3c(n2)CCCC3=O)nc2ccccc12 | 372 | 3.8% (inactive) | 26.2% (inactive) | 122% | 0.317 | -0.989 | 1.03 | 9.42% (inactive) | -0.403 (inactive) | -0.000152 (inactive) | 0.00649 (inactive) | inactive | 22.8% (inactive)
5 | COc1ccc(N(CN2C(=O)C3C4C=CC(C4)C3C2=O)C(=O)c2ccco2)cc1 (centres undefined) | 541 | 2.9% (inactive) | -74.9% (inactive) | 117% | -1.56 | 1.43 | 1.11 | 1.6e-07% (inactive) | -0.58 (inactive) | -3.5e-05 (inactive) | 0.00619 (inactive) | inactive | -8.45% (inactive)
6 | COCCOC(=O)c1c(C)nc(SCC(=O)Nc2ccc(C)cc2)c(C#N)c1-c1ccco1 | 403 | 0.9% (inactive) | -123% (inactive) | 124% | 1.33 | 0.851 | -1.03 | -2.59% (inactive) | -0.446 (inactive) | -8.7e-05 (inactive) | 0.00716 (inactive) | inactive | 7.49% (inactive)
7 | N#CCSc1nc2sc3c(c2c(=O)n1C1CCCCC1)CCCC3 | 651 | -21.9% (inactive) | 9.7% (inactive) | 167% | -0.927 | 0.708 | 1.09 | 3.56% (inactive) | -0.354 (inactive) | -1.5e-05 (inactive) | 0.00554 (inactive) | inactive | -20.7% (inactive)
8 | CCC1(C)Cc2c(sc3c2c(=O)n(C)c2nnc(SCC(=O)c4ccc(Cl)cc4)n32)CO1 (centres undefined) | 559 | -2.6% (inactive) | -61.6% (inactive) | 121% | -1.48 | 3.25 | -1.65 | 9.82% (inactive) | -0.37 (inactive) | 2e-05 (inactive) | 0.00685 (inactive) | inactive | -10.8% (inactive)
9 | Cc1ccc(N2C(=O)CC(N(O)C3CC(=O)N(c4ccc(C)cc4)C3=O)C2=O)cc1 (centres undefined) | 364 | 0% (inactive) | 28.2% (inactive) | 126% | 0.996 | 0.402 | 0.988 | -0.584% (inactive) | -0.427 (inactive) | -0.000136 (inactive) | 0.0056 (inactive) | inactive | 54.9% (active)
10 | COc1ccc(CCCNC(=O)CC#N)cc1OC | 652 | -3.9% (inactive) | -14.5% (inactive) | 185% | -0.133 | 0.521 | -0.241 | 17% (inactive) | -0.512 (inactive) | -4.5e-05 (inactive) | 0.00537 (inactive) | inactive | 10.9% (inactive)
11 | CCOc1ccc(-c2nnc3sc(-c4ccccc4OC)nn23)cc1 | 613 | -5.4% (inactive) | 36% (inactive) | 174% | -0.391 | 2.01 | -1.56 | -9.66% (inactive) | -0.403 (inactive) | -0.000132 (inactive) | 0.00485 (inactive) | inactive | 0.927% (inactive)
12 | CCCCOc1ccc(C2CC(=O)N(C)C2=O)cc1 (centres undefined) | 641 | -9.7% (inactive) | 63.8% (inactive) | 175% | -0.371 | -0.965 | 1.92 | 7.48% (inactive) | -0.516 (inactive) | -6.5e-05 (inactive) | 0.00432 (inactive) | inactive | 3.29% (inactive)
13 | Cc1cc(=O)[nH]c(SCC(=O)c2ccccc2)c1C#N | 391 | -0.9% (inactive) | 1.9% (inactive) | 168% | 2.74 | -1.01 | -0.58 | 13.4% (inactive) | -0.41 (inactive) | -0.000133 (inactive) | 0.00479 (inactive) | inactive | -2.65% (inactive)
